The M2OR odorant receptor database

How the values were obtained:
Conditions in all cases: stereoisomer not certain
OR5AN1 (Homo sapiens) = biological target: T1, OR5AN1 (Homo sapiens) (UniProt Q8NGI8)
T1 sequence (whole entry): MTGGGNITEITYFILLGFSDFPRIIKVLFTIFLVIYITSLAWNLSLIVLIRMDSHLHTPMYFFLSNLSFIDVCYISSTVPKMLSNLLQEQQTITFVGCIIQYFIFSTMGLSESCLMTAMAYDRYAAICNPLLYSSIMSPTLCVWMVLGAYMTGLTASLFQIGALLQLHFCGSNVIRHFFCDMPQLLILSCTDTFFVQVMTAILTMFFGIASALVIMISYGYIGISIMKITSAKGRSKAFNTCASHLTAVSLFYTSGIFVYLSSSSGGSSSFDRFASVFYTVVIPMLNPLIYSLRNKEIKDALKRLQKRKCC
Outline: (§1)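 Values were gathered from published papers (main text and supplementary material), with extra details requested from the original authors when needed, and checked for typos and inconsistencies. Each receptor–molecule pair is called responsive (active) if the original authors judged the measured signal statistically different from baseline, and non-responsive (inactive) otherwise. Assay methods varied by source, often transient mammalian cell-line luciferase assays. Recorded details include cell line, G-protein, co-transfected protein and tags.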

OR5AC1 (Homo sapiens) = OR5AC1 (Homo sapiens) (UniProt P0C628)
Sequence of OR5AC1 (Homo sapiens) (P0C628 whole entry): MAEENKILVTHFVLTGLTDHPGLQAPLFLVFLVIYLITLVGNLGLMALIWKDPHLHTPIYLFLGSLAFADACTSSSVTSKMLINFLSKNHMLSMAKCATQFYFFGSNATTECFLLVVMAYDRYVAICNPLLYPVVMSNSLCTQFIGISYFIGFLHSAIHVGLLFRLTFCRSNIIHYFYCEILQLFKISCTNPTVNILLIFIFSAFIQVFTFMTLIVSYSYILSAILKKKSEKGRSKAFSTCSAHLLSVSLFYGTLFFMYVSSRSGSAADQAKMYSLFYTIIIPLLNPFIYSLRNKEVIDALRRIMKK
Outline: as §1

OR5AC2 (Homo sapiens) = biological target: T2, OR5AC2 (Homo sapiens) (UniProt Q9NZP5)
T2 sequence (whole entry): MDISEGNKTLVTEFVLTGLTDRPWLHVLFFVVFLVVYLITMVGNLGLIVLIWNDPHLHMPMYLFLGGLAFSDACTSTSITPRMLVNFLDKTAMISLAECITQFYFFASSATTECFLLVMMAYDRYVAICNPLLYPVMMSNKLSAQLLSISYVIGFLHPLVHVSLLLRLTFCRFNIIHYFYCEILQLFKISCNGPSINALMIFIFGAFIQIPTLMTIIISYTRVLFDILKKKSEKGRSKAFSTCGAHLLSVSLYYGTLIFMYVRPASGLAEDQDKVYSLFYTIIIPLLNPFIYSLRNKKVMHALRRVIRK
Outline: as §1

OR5AK2 (Homo sapiens) = OR5AK2 (Homo sapiens) (UniProt Q8NH90)
Sequence of OR5AK2 (Homo sapiens) (Q8NH90 whole entry): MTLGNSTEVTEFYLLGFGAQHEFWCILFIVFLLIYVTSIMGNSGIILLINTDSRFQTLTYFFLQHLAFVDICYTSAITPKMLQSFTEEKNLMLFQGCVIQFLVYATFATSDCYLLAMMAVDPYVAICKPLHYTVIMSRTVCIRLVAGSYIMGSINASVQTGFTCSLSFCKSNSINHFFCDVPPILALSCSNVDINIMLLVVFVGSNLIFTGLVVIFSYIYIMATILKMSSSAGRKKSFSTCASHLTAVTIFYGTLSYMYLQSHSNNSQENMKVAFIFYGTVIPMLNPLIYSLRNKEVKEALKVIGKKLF
Outline: as §1

OR5AL1 (Homo sapiens) = OR5AL1 (Homo sapiens) (UniProt P0C617)
Sequence of OR5AL1 (Homo sapiens) (P0C617 whole entry): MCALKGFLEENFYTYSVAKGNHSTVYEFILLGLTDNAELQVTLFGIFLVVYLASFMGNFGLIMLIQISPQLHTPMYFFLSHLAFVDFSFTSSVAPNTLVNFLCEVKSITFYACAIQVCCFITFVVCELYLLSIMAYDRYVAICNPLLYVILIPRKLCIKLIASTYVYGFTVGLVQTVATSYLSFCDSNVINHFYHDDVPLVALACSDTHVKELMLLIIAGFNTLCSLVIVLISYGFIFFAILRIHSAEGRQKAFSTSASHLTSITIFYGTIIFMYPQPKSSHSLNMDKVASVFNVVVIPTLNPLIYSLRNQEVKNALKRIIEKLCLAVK
Outline: as §1

OR5AP2 (Homo sapiens) = OR5AP2 (Homo sapiens) (UniProt Q8NGF4)
Sequence of OR5AP2 (Homo sapiens) (Q8NGF4 whole entry): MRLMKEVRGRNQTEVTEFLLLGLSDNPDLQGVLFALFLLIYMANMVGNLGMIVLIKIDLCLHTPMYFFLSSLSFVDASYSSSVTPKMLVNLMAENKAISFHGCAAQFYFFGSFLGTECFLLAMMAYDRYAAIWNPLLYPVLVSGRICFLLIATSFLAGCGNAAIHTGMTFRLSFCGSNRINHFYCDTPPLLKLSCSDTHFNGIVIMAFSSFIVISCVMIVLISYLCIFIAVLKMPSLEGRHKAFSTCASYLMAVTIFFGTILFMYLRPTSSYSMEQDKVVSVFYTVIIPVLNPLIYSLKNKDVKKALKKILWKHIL
Outline: as §1

OR5AR1 (Homo sapiens) = OR5AR1 (Homo sapiens) (UniProt Q8NGP9)
Sequence of OR5AR1 (Homo sapiens) (Q8NGP9 whole entry): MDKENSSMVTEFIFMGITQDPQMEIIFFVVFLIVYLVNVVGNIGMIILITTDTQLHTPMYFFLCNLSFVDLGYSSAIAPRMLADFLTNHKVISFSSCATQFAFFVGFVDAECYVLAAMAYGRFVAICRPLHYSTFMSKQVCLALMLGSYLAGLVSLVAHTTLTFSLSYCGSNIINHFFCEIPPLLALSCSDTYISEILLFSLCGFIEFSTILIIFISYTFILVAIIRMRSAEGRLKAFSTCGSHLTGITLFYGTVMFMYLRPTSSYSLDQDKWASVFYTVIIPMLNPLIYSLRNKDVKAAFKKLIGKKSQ
Outline: as §1

OR5AS1 (Homo sapiens) = OR5AS1 (Homo sapiens) (UniProt Q8N127)
Sequence of OR5AS1 (Homo sapiens) (Q8N127 whole entry): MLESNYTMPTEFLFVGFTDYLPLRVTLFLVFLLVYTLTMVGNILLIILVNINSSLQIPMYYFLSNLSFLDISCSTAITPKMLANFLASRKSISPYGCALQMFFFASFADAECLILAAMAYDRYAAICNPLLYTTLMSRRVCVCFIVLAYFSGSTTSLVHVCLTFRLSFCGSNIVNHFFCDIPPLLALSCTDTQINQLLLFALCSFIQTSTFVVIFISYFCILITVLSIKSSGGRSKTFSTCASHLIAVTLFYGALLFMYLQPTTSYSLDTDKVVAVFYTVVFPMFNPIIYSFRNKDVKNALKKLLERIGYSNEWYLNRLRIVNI
Outline: as §1

OR5AU1 (Homo sapiens) = OR5AU1 (Homo sapiens) (UniProt Q8NGC0)
Sequence of OR5AU1 (Homo sapiens) (Q8NGC0 whole entry): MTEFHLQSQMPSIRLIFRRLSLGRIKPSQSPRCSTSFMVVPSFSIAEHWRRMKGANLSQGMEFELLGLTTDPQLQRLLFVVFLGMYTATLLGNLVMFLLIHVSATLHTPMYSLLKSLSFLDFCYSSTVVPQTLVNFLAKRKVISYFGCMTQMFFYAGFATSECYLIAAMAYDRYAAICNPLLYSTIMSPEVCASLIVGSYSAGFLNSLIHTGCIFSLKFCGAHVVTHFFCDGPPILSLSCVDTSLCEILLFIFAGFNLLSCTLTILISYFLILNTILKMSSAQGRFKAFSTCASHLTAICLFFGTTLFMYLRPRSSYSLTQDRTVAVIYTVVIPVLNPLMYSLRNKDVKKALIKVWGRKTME
Outline: as §1

OR5B12 (Homo sapiens) = OR5B12 (Homo sapiens) (UniProt Q96R08)
Sequence of OR5B12 (Homo sapiens) (Q96R08 whole entry): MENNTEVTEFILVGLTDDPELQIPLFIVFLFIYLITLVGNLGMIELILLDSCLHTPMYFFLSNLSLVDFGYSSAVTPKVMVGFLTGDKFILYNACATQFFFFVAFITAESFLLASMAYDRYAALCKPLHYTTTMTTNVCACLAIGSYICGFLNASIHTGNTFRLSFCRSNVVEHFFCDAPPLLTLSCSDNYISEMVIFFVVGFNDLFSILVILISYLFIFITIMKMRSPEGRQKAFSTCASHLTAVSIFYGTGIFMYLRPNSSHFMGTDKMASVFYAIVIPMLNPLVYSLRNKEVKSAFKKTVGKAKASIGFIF
Outline: as §1

OR5B17 (Homo sapiens) = biological target: T3, OR5B17 (Homo sapiens) (UniProt Q8NGF7)
T3 sequence (whole entry): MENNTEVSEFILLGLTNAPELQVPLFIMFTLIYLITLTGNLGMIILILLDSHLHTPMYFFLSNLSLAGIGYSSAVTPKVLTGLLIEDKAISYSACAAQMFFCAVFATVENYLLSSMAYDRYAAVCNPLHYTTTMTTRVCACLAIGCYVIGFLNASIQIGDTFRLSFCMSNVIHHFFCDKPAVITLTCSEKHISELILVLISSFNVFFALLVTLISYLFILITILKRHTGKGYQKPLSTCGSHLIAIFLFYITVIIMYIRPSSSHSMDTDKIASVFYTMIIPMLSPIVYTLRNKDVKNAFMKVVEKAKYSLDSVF
Outline: as §1

OR5B2 (Homo sapiens) = OR5B2 (Homo sapiens) (UniProt Q96R09)
Sequence of OR5B2 (Homo sapiens) (Q96R09 whole entry): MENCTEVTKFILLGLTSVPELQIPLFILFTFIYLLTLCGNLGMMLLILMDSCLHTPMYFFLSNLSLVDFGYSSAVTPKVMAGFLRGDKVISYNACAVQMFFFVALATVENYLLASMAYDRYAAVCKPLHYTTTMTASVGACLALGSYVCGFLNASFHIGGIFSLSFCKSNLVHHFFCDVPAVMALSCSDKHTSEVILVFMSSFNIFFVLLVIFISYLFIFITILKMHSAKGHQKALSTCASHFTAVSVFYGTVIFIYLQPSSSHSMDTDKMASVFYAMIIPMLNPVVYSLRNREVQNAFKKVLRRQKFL
Outline: as §1

OR5B21 (Homo sapiens) = OR5B21 (Homo sapiens) (UniProt A6NL26)
Sequence of OR5B21 (Homo sapiens) (A6NL26 whole entry): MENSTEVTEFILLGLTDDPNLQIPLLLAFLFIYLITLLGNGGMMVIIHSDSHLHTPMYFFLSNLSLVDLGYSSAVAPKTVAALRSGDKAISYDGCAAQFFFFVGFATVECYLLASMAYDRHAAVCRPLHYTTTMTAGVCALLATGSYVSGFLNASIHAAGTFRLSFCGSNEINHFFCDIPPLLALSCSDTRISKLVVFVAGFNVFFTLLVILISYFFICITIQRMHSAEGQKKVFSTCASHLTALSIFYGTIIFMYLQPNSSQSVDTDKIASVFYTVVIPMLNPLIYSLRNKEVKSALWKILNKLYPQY
Outline: as §1

OR5B3 (Homo sapiens) = OR5B3 (Homo sapiens) (UniProt Q8NH48)
Sequence of OR5B3 (Homo sapiens) (Q8NH48 whole entry): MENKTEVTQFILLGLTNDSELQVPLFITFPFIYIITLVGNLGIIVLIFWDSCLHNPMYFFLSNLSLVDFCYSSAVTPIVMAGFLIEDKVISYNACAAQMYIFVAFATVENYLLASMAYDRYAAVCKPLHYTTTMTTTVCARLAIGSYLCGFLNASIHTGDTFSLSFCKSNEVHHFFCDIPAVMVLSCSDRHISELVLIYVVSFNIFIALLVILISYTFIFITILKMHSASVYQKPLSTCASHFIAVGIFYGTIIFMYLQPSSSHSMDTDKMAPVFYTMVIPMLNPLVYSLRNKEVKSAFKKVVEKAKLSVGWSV
Outline: as §1

OR5C1 (Homo sapiens) = OR5C1 (Homo sapiens) (UniProt Q8NGR4)
Sequence of OR5C1 (Homo sapiens) (Q8NGR4 whole entry): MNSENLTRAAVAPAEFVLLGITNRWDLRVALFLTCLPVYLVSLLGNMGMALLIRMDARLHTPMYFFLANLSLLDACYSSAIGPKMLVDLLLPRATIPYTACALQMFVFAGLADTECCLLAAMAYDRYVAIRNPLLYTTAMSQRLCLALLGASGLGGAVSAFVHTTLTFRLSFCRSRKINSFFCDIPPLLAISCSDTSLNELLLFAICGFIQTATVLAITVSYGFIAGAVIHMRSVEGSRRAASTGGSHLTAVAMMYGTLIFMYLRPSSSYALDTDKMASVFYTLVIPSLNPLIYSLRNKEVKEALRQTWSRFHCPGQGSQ
Outline: as §1

OR5B2 E6D = test system: OR5B2 E6D
Sequence of OR5B2 E6D (as listed by the source): as the sequence (Q96R09 whole entry) above, with E6D counted along it
Outline: as §1

OR5B3 I198V G247A = test system: OR5B3 I198V G247A
Outline: as §1

OR5BC C141R = test system: OR5BC C141R
Sequence of OR5BC C141R (as listed by the source, stated change not applied): as the sequence (Q96R08 whole entry) above, with C141R counted along it
Outline: as §1

OR5BH L80I I85M = test system: OR5BH L80I I85M
Outline: as §1

OR5BH L80I = test system: OR5BH L80I
Sequence of OR5BH L80I (as listed by the source, stated change not applied): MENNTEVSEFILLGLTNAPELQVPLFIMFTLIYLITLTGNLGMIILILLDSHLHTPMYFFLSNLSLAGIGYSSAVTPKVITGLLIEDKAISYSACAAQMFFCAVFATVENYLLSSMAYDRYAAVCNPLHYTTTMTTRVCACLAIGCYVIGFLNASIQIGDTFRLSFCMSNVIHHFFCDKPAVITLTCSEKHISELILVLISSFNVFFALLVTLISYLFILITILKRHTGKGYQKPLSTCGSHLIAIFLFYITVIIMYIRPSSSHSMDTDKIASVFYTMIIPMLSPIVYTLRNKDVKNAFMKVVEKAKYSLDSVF
Outline: as §1

Measured: odorant receptor agonist call

CC(=O)c1cc(C(C)(C)C)cc2c1CCC2(C)C
inactive: OR5AN1 (Homo sapiens)

Cc1c([N+](=O)[O-])c(C)c([N+](=O)[O-])c(C(C)(C)C)c1[N+](=O)[O-]
active: OR5AN1 (Homo sapiens)
not listed: OR5B2 E6D | OR5B3 I198V G247A | OR5BC C141R | OR5BH L80I I85M | OR5BH L80I
inactive: all other assays above

O=Cc1ccccc1
inactive: OR5AC2 (Homo sapiens) | OR5B17 (Homo sapiens)

C=CCOC(=O)Cc1ccccc1
not listed: OR5AC1 (Homo sapiens) | OR5AL1 (Homo sapiens)
inactive: all other assays above

C=CCc1ccc(OC)cc1
inactive: OR5AC2 (Homo sapiens) | OR5B17 (Homo sapiens)

CC(=O)c1cc2c(cc1C)C(C)(C)C(C)CC2(C)C (stereo unspecified)
inactive: OR5AN1 (Homo sapiens)

O=CC=Cc1ccccc1
inactive: OR5AC2 (Homo sapiens) | OR5B17 (Homo sapiens)
